Measured values taken from PubChem BioAssay AID1040 (The Scripps Research Institute Molecular Screening Center, 2008).
Where “and” joins values, the source holds several entries; their conditions need not be identical. Equal values may be shown once. Among all 200,000 compounds or so, about 2,000 (1%) were called active. Only a selection was taken, and actives are over-represented in it overall. A number with no mark means an inactive call.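 Rule for the calls: active = inhibition above the campaign mean inhibition of all tested compounds plus 3 SD (cut at about 20% in these data); inactive = the rest.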

These compounds were tested against Neuropeptide Y receptor type 1 (Homo sapiens) (UniProt P25929) (assay: NPY-Y1 receptor antagonists, primary screen, cell-based (AID 1040;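 note: 0% = DMSO wells given NPY plus isoproterenol and 100% = isoproterenol alone without NPY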)). Conditions: HEK293-CNG Y1 cells, membrane potential fluorescence; at 3.6 µM; hits give high values; NPY at EC95, then isoproterenol.
How it was run: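 Material: HEK293 cells co-expressing NPY Y1 receptor and cyclic-nucleotide gated channel. Timing: compound incubation 1 h at room temperature, readout 45 min post-stimulation. Signal: fluorescence, membrane potential probe.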

Sequence of Neuropeptide Y receptor type 1 (Homo sapiens) (P25929 whole entry, looked up): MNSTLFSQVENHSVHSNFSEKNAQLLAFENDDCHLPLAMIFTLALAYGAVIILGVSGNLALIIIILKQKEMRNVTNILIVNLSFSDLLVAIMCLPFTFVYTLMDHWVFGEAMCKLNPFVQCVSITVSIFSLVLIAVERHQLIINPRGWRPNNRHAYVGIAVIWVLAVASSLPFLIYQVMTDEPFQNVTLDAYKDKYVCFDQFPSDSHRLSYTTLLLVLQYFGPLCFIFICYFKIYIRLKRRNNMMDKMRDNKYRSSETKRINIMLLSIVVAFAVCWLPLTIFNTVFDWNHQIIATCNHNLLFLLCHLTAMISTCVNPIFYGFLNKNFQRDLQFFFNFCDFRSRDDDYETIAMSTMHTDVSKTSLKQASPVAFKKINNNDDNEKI

| SMILES | inhibition |
| --- | --- |
| CCOC(=O)N1CCN(S(=O)(=O)c2ccc(C(=O)Nc3ccc(F)cc3F)cc2)CC1 | 30.3% (active) |
| COc1ccc2c(c1)C(C)=CC(C)(C)N2C(=O)Nc1ccccc1 | 13.7% |
| CC(C)Oc1ccccc1C(=O)NC(CO)C(=O)O (centres undefined) | -2.02% |
| CN(C)CCSc1nc(N)c2c3c(sc2n1)COC(C)(C)C3 | 1.6% |
| O=C(O)c1ccc(/C=N/NC(=S)NCc2ccccc2)cc1 | 4.72% |
| CC(=O)Nc1cccc(-c2nc3ccccc3s2)c1C | 3.27% |
| CCN1CCN(c2ccc([N+](=O)[O-])cc2C(=O)c2ccc(Cl)cc2)CC1 | 36.6% (active) |
| COc1ccc(-c2cc(-c3ccc(N)cc3)nc(N)c2C#N)cc1OC | 7.06% |
| CCOC(=O)N1CCN(C(=O)c2cnc3n(c2=O)CCS3)CC1 | -1.03% |
| CCCS(=O)(=O)N1CCC(CCOc2ccccc2)(C(=O)OCC)CC1 | 6.41% |
| Cc1ccc2nc(-c3ccc(NC(=O)c4cccnc4)cc3)oc2c1 | -0.59% |
| O=C(COC(=O)C1CC2C=CC1C2)Nc1ccccc1 (centres undefined) | -2.39% |
| CCn1cc(C(=O)NCc2ccc3c(c2)OCO3)c2cc(OC)c(OC)cc2c1=O | 1.79% |
| COc1ccc(N2CCN(C(c3cc4ccc(C)cc4[nH]c3=O)c3nnnn3C3CCCC3)CC2)cc1 (centres undefined) | 0.99% |
| CC(C)Cn1c(CN(Cc2ccccc2)Cc2ccccc2)nc2c1c(=O)n(C)c(=O)n2C | 13.4% |
| CCc1cc2c(NC3CCCC3)ncnc2s1 | -1.37% |
| CCOC(=O)c1nn(-c2cccc(C)c2)cc1C(=O)c1ccccc1 | 22% (active) |
| c1ccc(-c2ccccc2OCCN2CCCCC2)cc1 | 22.3% (active) |
| Cc1cc2nc(-c3ccc(NC(=O)c4cccnc4)cc3)oc2cc1C | 29.8% (active) |
| CC[C@H](C)[C@@H](C(=O)N1CCNCC1)n1cc([C@@H](N)Cc2ccc(O)cc2)nn1 | 4.22% |
| COC(=O)c1ccc(/C=N/OCC(=O)Nc2cc(F)ccc2F)cc1 | 11.1% |
| COc1ccc(/C(=N\O)c2nccc3cc(OC)c(OC)cc23)cc1OC | 5.85% |
| CCCCn1c(CN2CCN(CCO)CC2)nc2ccccc21 | 6.52% |
| COCCCNC(=S)N(Cc1ccccc1)Cc1ccc(F)cc1 | 2.32% |

| SMILES | inhibition |
| --- | --- |
| COc1cc2c(cc1/C=C1/NC(=O)N(c3ccccc3)C1=O)OCO2 | 6.09% |
| O=C(O)/C=C/c1cn(-c2ccccc2)nc1-c1cccs1 | 3.05% |
| Cc1c(Cl)c([N+](=O)[O-])nn1CC(=O)NCC1CCCO1 (centres undefined) | -5.55% |
| Cc1ccc2c(c1)C1CN(C)CCC1N2C(=S)Nc1ccc(Cl)cc1Cl (centres undefined) | 0.03% |
| CN1CCNC(=O)C1CC(=O)NCCC1=CCCCC1 (centres undefined) | 1.21% |
| CC(=O)Oc1c(C(=O)c2nnc(C)o2)c(=O)n(Cc2ccccc2)c2ccccc12 | 1.05% |
| Cc1cc2c(c(=O)n1C)C(C(C)C)C(C#N)=C(N)O2 (centres undefined) | 9.44% |
| O=C1c2cccnc2C(Nc2ccc(S(=O)(=O)N3CCCCCC3)cc2)N1Cc1ccccc1 (centres undefined) | 30.7% (active) |
| Cc1cccc(NC(=S)Nc2ccc(Cl)c(Cl)c2)c1 | 1.7% |
| COc1ccc(CN(C)C(=S)Nc2ccc(Cl)cc2Cl)cc1 | 3.26% |
| CCN1CCN(c2c(Cl)cccc2NC(=O)c2ccc(Br)o2)CC1 | 23.8% (active) |
| COc1cc(OC)nc(S(C)(=O)=O)n1 | -1.87% |
| c1ccc(-c2nnc(N3CCOCC3)c3ccccc23)cc1 | -0.9% |
| COCCNC(=O)COc1ccc(C)c(C)c1 | -3.6% |
| O=C(CSc1nnnn1-c1ccc2c(c1)CCC2)Nc1ccc2c(c1)OCCO2 | 6.81% |
| CC(C)C(=O)Nc1oc(-c2ccccc2)cc1C#N | 3.99% |
| Nc1ccc(Cl)c(S(=O)(=O)Nc2ccccc2Cl)c1 | -0.95% |
| O=C(Nc1cccc(Cl)c1)Nc1ccccc1NS(=O)(=O)c1cccs1 | -7.2% |
| Cc1ccccc1NC(=O)NC1(C(=O)N2CCCC2)CCCCC1 | 0.5% |
| Cc1ccc(C)c2[nH]c(=O)c(CCNC(=O)c3cccs3)cc12 | 1.69% |
| CCOC1CCCCC1NS(=O)(=O)c1ccc(Cl)cc1 (centres undefined) | 21.4% (active) |
| CC(Nc1nc(N2CCN(CCO)CC2)nc2ccccc12)c1ccccc1 (centres undefined) | 22.2% (active) |
| CCCCCCCCn1c2c(c(=N)c3c1CCC3)CCCC2 | 81.5% (active) |
| CCN1CCN(C(C(=O)NC2CCCC2)c2cc3c(cc2[N+](=O)[O-])OCO3)CC1 (centres undefined) | -0.35% |

| SMILES | inhibition |
| --- | --- |
| CCOc1ccc(CCNC(=O)C2=C(C)C(=O)OC23CCC(C)CC3)cc1OCC (centres undefined) | 8.46% |
| NS(=O)(=O)c1ccc(N=Cc2ccc(Br)s2)cc1 | 2.13% |
| COc1ccccc1CNC(=O)c1cc(=O)c2ccccc2o1 | -4.58% |
| Cc1nn(CC(=O)Nc2ccc(C#N)cc2)c(C)c1[N+](=O)[O-] | -0.39% |
| Cc1cc(N2CCN(C)CC2)nc2ccc(NC(=S)N3CCOCC3)cc12 | 6.76% |
| COc1ccc(NC(=O)CCNS(=O)(=O)c2ccc3c(c2)c(=O)n(C)c(=O)n3C)cc1OC | 5.39% |
| COc1ccc(F)cc1C(=O)C1CCCN(C(=O)CCc2ccccn2)C1 (centres undefined) | 6.35% |
| COc1ccc(C(=O)NN2C(=O)C3C(c4ccccc4)C=CC(c4ccccc4)C3C2=O)cc1 (centres undefined) | 11.3% |
| NC(=O)c1ccc(NC(=O)COC(=O)C(Cc2ccccc2)NC(=O)c2ccccc2)cc1 (centres undefined) | 4.77% |
| COc1ccc(OC)c(NC(=O)CSc2nc3cccnc3n2C)c1 | 10.8% |
| O=C(Nc1ccccc1Cl)/C(Cl)=C(\Cl)S(=O)c1ccccc1 (centres undefined) | 27.5% (active) |
| Cc1ccc2cc(CN(c3ccc(C)c(C)c3)S(C)(=O)=O)c(=O)[nH]c2c1 | -0.43% |
| Cn1cnnc1SCC(=O)NNC(=O)COc1ccc(Br)cc1 | 10.5% |
| O=C(NC(Nc1nc2ccc([N+](=O)[O-])cc2s1)(C(F)(F)F)C(F)(F)F)c1ccccc1 | 32.9% (active) |
| Cc1cccc(NC(=S)Nc2ccc(Br)cc2)c1 | 3.74% |
| COc1cc(CNC2CCCCC2)c(Br)cc1OC1CCCC1 | -5.34% |
| CCO[C@H]1OC(C(=O)O)=C[C@@H](C2CCCCC2)[C@@H]1CCCO | -4.69% |
| O=C(COC(=O)c1cnc(Cl)c(Cl)c1)NCc1ccco1 | 1.45% |
| C/C(=N/O)c1ccc(N2C(=O)C3C4C=CC(C3C2=O)C2C3C(=O)N(c5ccc(/C(C)=N/O)cc5)C(=O)C3C42)cc1 (centres undefined) | 20.7% (active) |
| COc1ccc(/C=N/NC(=O)Cn2cc(C(F)(F)F)ccc2=O)cc1 | 0.12% |
| O=C(NNC1=C(C(=O)C(F)(F)F)CCC1)c1ccncc1 | 0.61% |
| COC(=O)c1ccc(COC(=O)c2cnccn2)cc1 | -0.5% |
| Cc1ccc(-n2nc3cc(Cl)c(NC(=O)c4ccco4)cc3n2)cc1 | -10% |
| CCOC(=O)CSc1nc2c(c(=O)n(C)c(=O)n2C)n1Cc1ccccc1F | 1.86% |

| SMILES | inhibition |
| --- | --- |
| CCC(C)NC(=O)CN(C1CCCCC1)S(C)(=O)=O (centres undefined) | 0.13% |
| CCC(=O)Nc1sc(C(=O)Nc2ccccc2)c(C)c1C(=O)OC | 7.74% |
| COC(=O)c1ccc(COC(=O)c2c(C)nn(Cc3ccccc3Cl)c2Cl)o1 | 22.2% (active) |
| CC(=O)Nc1ccc(/C(C)=N/NC(=O)CN(c2ccccc2Br)S(C)(=O)=O)cc1 | -2.53% |
| Cc1ccc2nc(-c3ccccn3)cc(C(=O)Nc3ccc4c(c3)OCO4)c2c1 | 31.6% (active) |
| Nc1nc(SCC(=O)NNc2c(Cl)cc(Cl)cc2Cl)n[nH]1 | 8.35% |
| COCCCNC(=S)N1CCCC(c2nc3cc(C)c(C)cc3[nH]2)C1 (centres undefined) | -0.11% |
| COC(=O)c1ccc(NC(=S)NN2CCOCC2)cc1 | 4.27% |
| O=C(CCCn1c(SCC(=O)c2ccc(F)cc2)nc2ccccc2c1=O)NCc1ccco1 | 3.6% |
| Cc1cccc(C)c1OCC(=O)NC(Cc1c[nH]c2ccccc12)C(=O)O (centres undefined) | 6.9% |
| N=c1c2c(-c3ccccc3)c(-c3ccccc3)n(Cc3ccccc3)c2ncn1CCCO | 73.2% (active) |
| Fc1ccccc1Cn1cnc(NC(=S)NCCc2ccccc2)n1 | 0.55% |
| CC(=O)N1CCN(CC(=O)Nc2ccc(SC(F)F)cc2)CC1 | 4.16% |
| CCc1cccc(NC(=O)CCNS(=O)(=O)c2cccc3nonc23)c1 | 0.89% |
| O=C(CC1CCCCC1)NCc1ccc(F)cc1 | -0.26% |
| CC(C)Cn1cnc2c1c(=O)n(CC(O)c1ccccc1)c(=O)n2CC(C)C (centres undefined) | 20.6% (active) |
| COCCNC(=O)C(c1ccc(C)o1)N(Cc1ccccc1)C(=O)Cn1nnc2ccccc21 (centres undefined) | 7.77% |
| CC(NC(=O)COC(=O)c1ccc(Cl)cc1O)c1ccc(F)cc1 (centres undefined) | -0.49% |
| O=C(NCCCN1CCOCC1)c1ccccc1NS(=O)(=O)c1ccc(F)cc1 | 5.43% |
| Cc1coc(C)c1C(=O)CC1(O)C(=O)N(C)c2ccc(Cl)cc21 (centres undefined) | 1.88% |
| Cc1ccc(C(=O)C[n+]2cc(-c3ccccc3)n3c2CCCCC3)cc1 | 30.8% (active) and 55.8% (active) |
| O=C(CSc1cccc[n+]1[O-])c1ccc(Cl)cc1 | 0.77% |
